Experimental data collected from several papers.
Lines come from different studies, so protocols differ.
Target: Serine/threonine-protein kinase DCLK2 (DCLK2, Homo sapiens, UniProt Q8N568)
Residues used in one study (Q8N568 1-766): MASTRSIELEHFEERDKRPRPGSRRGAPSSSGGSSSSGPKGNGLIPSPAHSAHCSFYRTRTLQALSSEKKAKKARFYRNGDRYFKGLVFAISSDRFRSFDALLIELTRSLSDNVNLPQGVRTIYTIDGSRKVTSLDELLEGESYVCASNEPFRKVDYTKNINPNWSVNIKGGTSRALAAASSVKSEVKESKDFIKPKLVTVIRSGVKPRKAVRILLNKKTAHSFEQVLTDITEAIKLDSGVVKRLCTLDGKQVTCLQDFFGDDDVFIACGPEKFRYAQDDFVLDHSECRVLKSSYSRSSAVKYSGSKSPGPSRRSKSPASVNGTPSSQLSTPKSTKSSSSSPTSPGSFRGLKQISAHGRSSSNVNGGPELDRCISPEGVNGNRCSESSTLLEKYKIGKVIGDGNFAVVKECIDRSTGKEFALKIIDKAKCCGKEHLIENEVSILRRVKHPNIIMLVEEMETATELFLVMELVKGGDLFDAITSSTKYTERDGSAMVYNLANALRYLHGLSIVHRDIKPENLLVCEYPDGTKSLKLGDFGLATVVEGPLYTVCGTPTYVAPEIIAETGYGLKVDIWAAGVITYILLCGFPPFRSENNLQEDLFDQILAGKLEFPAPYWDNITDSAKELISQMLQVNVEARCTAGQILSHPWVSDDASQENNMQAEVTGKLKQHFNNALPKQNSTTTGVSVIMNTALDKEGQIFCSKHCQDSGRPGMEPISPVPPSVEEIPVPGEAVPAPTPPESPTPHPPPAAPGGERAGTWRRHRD

Compound | read-out | mode | technique | concentration | endpoint | value
Cn1cc(-c2cc(F)cc(N3CCn4c(cc5c4CCCC5)C3=O)c2CO)cc(Nc2ccc(N3CCN(C4COC4)CC3)cn2)c1=O | enzyme activity | inhibitor | – | 0.1 µM | inhibition | 10%
COc1ncccc1-c1cnn2ccc(N3CCN(C(=O)OC(C)C)CC3)nc12 | binding | – | competition with immobilised ligand | 1 µM | remaining binding | 100%
CC(C)(C)c1cc(C=C(C#N)C#N)cc(Br)c1O | enzyme activity | inhibitor | – | 0.5 µM | remaining activity | 109%
Nc1ncc(-c2nc(N3CCOCC3)nc(N3CCOCC3)n2)c(C(F)F)n1 | binding | – | competition with immobilised ligand | 10 µM | remaining binding | 86%
Cn1cc(-c2cccc(N3CCc4c(sc5c4CC(C)(C)C5)C3=O)c2CO)cc(Nc2ccncn2)c1=O | enzyme activity | inhibitor | – | 1 µM | inhibition | 3%
COc1cc(Nc2ncc(F)c(Nc3ccc4c(n3)NC(=O)C(C)(C)O4)n2)cc(OC)c1OC | binding | – | competition with immobilised ligand | 10 µM | inhibition | 36%
Cn1cncc1[C@@](O)(COc1ccc(C#N)cc1-c1ccc(OC(F)(F)F)cc1)c1ccc(C#N)cc1 | cell-free assay | – | competition with immobilised ligand | 1 µM | remaining binding | 100%
O=c1[nH]c2ccccc2n1C1CCN(Cc2ccc(-c3[nH]c4cc5ncnc5cc4nc3-c3ccccc3)cc2)CC1 | cell-free assay | – | – | 0.5 µM | remaining signal | 107%
N#CC1(c2ccccn2)CCN(Cc2cc(C(=O)O)c(=O)n3ccccc23)CC1 | cell-free assay | – | competition with immobilised ligand | 1 µM | remaining binding | 100%
Cc1nn(C)cc1-c1nc2c(N3CCN(Cc4ccc(Cl)cc4)CC3)c(Cl)cnc2[nH]1 | binding | – | competition with immobilised ligand | 1 µM | remaining binding | 100%
